Measured values taken from ChEMBL document CHEMBL2384933, “Vitexin inhibits inflammatory pain in mice by targeting TRPV1, oxidative stress, and cytokines” (J Nat Prod, 2013).

What was measured:
Design in all cases: dose 2.5 mg/kg, route intraperitoneal
Settings in all cases: in vivo, 168 h
Mus musculus [1] = assay: Hepatotoxicity in Swiss mouse assessed as increase in plasma ALT level at 2.5 mg/kg, ip for 7 days; assay type: toxicity, organism-based
Outline: (§1)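 Mice dosed ip once daily for 7 days; the vehicle was saline or Tris/HCl buffer pH 8.0, with the vehicle data pooled. Plasma AST and ALT were measured with a diagnostic kit as markers of hepatotoxicity.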

Mus musculus [2] = assay: Toxicity in Swiss mouse assessed as increase in myeloperoxidase activity in stomach at 2.5 mg/kg, ip for 7 days by spectrophotometric analysis; assay type: organism-based
Outline: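 Same daily ip dosing for 7 days. Stomach was homogenized in 50 mM K2PO4 pH 6.0 with 0.5% HTAB and spun at 16100g for 2 min. Supernatant was mixed with 50 mM phosphate pH 6.0 containing 0.167 mg/mL o-dianisidine and 0.015% H2O2, then read at 450 nm three times within 1 min. Values came from a neutrophil standard curve, as neutrophils ×10^4/mg tissue.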

Mus musculus [3] = assay: Hepatotoxicity in Swiss mouse assessed as increase in plasma AST level at 2.5 mg/kg, ip for 7 days; assay type: toxicity, organism-based; outline: as §1

Measured: Activity

COc1ccc2c(c1)c(CC(=O)O)c(C)n2C(=O)c1ccc(Cl)cc1 [INDOMETHACIN]
Toxic: all assays above
